Test system: HEK-293T
Assay: Multiplex assay against HEK293T;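 for Population Tubulin-Different-Phenotype (%): share of the cells with healthy nuclei that show this phenotype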
Type: toxicity, cell-based
Conditions: human
Procedure, shortened: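 Values for tubulin, mitochondrial-mass and membrane-permeability phenotypes are per cents of cells with healthy nuclei. These cells were identified by CellPathfinder machine-learning gating of live cells that had been stained at seeding with Hoechst33342, BioTracker Green Microtubule Cytoskeleton Dye, MitoTracker Red and Annexin V Alexa Fluor 680 and imaged on a CQ1 microscope at 37°C and 5% CO2 after compound addition. The gating first set Hoechst high-intensity objects apart from normal cells, then split normal cells into healthy, pyknosed or fragmented nuclei, and pyknosed cells into mitotic or apoptotic.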

[1] = 12 h, 1 µM, compound concentration 1 uM, replicate 1
[2] = 12 h, 1 µM, compound concentration 1 uM, replicate 2
[3] = 12 h, 10 µM, compound concentration 10 uM, replicate 1
[4] = 12 h, 10 µM, compound concentration 10 uM, replicate 2
[5] = 24 h, 1 µM, compound concentration 1 uM, replicate 1
[6] = 24 h, 1 µM, compound concentration 1 uM, replicate 2
[7] = 24 h, 10 µM, compound concentration 10 uM, replicate 1
[8] = 24 h, 10 µM, compound concentration 10 uM, replicate 2
[9] = 48 h, 1 µM, compound concentration 1 uM, replicate 1
[10] = 48 h, 1 µM, compound concentration 1 uM, replicate 2
[11] = 48 h, 10 µM, compound concentration 10 uM, replicate 1
[12] = 48 h, 10 µM, compound concentration 10 uM, replicate 2

CC(Cc1ccc(O)c(O)c1)C(C)Cc1ccc(O)c(O)c1 (stereo unspecified) [NORDIHYDROGUAIARETIC ACID]
Population Apoptotic (%) [1]: 42%
Population Fragmented Nuclei (%) [1]: 12%
Population Healthy Nuclei (%) [1]: 34%
Population Hoechst High Intensity Objects (%) [1]: 16%
Population Mitochondria Different-Phenotype (%) [1]: 81%
Population Mitotic Cells (%) [1]: 57%
Population Normal (%) [1]: 83%
Population Pyknosed Nuclei (%) [1]: 52%
Population Tubulin-Different-Phenotype (%) [1]: 6%
Total Cell Count [1]: 150
Population Apoptotic (%) [2]: 8%
Population Fragmented Nuclei (%) [2]: 6%
Population Healthy Nuclei (%) [2]: 36%
Population Hoechst High Intensity Objects (%) [2]: 5%
Population Membrane Permeable-Phenotype (%) [2]: 2%
Population Mitochondria Different-Phenotype (%) [2]: 28%
Population Mitotic Cells (%) [2]: 91%
Population Normal (%) [2]: 94%
Population Pyknosed Nuclei (%) [2]: 57%
Population Tubulin-Different-Phenotype (%) [2]: 11%
Total Cell Count [2]: 194
Population Apoptotic (%) [3]: 33%
Population Fragmented Nuclei (%) [3]: 12%
Population Healthy Nuclei (%) [3]: 49%
Population Hoechst High Intensity Objects (%) [3]: 15%
Population Membrane Permeable-Phenotype (%) [3]: 3%
Population Mitochondria Different-Phenotype (%) [3]: 71%
Population Mitotic Cells (%) [3]: 66%
Population Normal (%) [3]: 84%
Population Pyknosed Nuclei (%) [3]: 37%
Population Tubulin-Different-Phenotype (%) [3]: 2%
Total Cell Count [3]: 211
Population Apoptotic (%) [4]: 11%
Population Fragmented Nuclei (%) [4]: 6%
Population Healthy Nuclei (%) [4]: 55%
Population Hoechst High Intensity Objects (%) [4]: 4%
Population Membrane Permeable-Phenotype (%) [4]: 1%
Population Mitochondria Different-Phenotype (%) [4]: 14%
Population Mitotic Cells (%) [4]: 88%
Population Normal (%) [4]: 95%
Population Pyknosed Nuclei (%) [4]: 38%
Population Tubulin-Different-Phenotype (%) [4]: 0%
Total Cell Count [4]: 254
Population Apoptotic (%) [5]: 35%
Population Fragmented Nuclei (%) [5]: 12%
Population Healthy Nuclei (%) [5]: 42%
Population Hoechst High Intensity Objects (%) [5]: 12%
Population Membrane Permeable-Phenotype (%) [5]: 1%
Population Mitochondria Different-Phenotype (%) [5]: 46%
Population Mitotic Cells (%) [5]: 64%
Population Normal (%) [5]: 87%
Population Pyknosed Nuclei (%) [5]: 45%
Population Tubulin-Different-Phenotype (%) [5]: 15%
Total Cell Count [5]: 156
Population Apoptotic (%) [6]: 18%
Population Fragmented Nuclei (%) [6]: 5%
Population Healthy Nuclei (%) [6]: 48%
Population Hoechst High Intensity Objects (%) [6]: 3%
Population Membrane Permeable-Phenotype (%) [6]: 6%
Population Mitochondria Different-Phenotype (%) [6]: 11%
Population Mitotic Cells (%) [6]: 81%
Population Normal (%) [6]: 96%
Population Pyknosed Nuclei (%) [6]: 46%
Population Tubulin-Different-Phenotype (%) [6]: 12%
Total Cell Count [6]: 212
Population Apoptotic (%) [7]: 27%
Population Fragmented Nuclei (%) [7]: 17%
Population Healthy Nuclei (%) [7]: 39%
Population Hoechst High Intensity Objects (%) [7]: 7%
Population Membrane Permeable-Phenotype (%) [7]: 0%
Population Mitochondria Different-Phenotype (%) [7]: 50%
Population Mitotic Cells (%) [7]: 72%
Population Normal (%) [7]: 92%
Population Pyknosed Nuclei (%) [7]: 42%
Population Tubulin-Different-Phenotype (%) [7]: 7%
Total Cell Count [7]: 192
Population Apoptotic (%) [8]: 16%
Population Fragmented Nuclei (%) [8]: 8%
Population Healthy Nuclei (%) [8]: 58%
Population Hoechst High Intensity Objects (%) [8]: 3%
Population Membrane Permeable-Phenotype (%) [8]: 1%
Population Mitochondria Different-Phenotype (%) [8]: 4%
Population Mitotic Cells (%) [8]: 83%
Population Normal (%) [8]: 96%
Population Pyknosed Nuclei (%) [8]: 32%
Population Tubulin-Different-Phenotype (%) [8]: 1%
Total Cell Count [8]: 255
Population Apoptotic (%) [9]: 21%
Population Fragmented Nuclei (%) [9]: 11%
Population Healthy Nuclei (%) [9]: 68%
Population Hoechst High Intensity Objects (%) [9]: 8%
Population Membrane Permeable-Phenotype (%) [9]: 5%
Population Mitochondria Different-Phenotype (%) [9]: 19%
Population Mitotic Cells (%) [9]: 78%
Population Normal (%) [9]: 91%
Population Pyknosed Nuclei (%) [9]: 20%
Population Tubulin-Different-Phenotype (%) [9]: 14%
Total Cell Count [9]: 223
Population Apoptotic (%) [10]: 14%
Population Fragmented Nuclei (%) [10]: 7%
Population Healthy Nuclei (%) [10]: 69%
Population Hoechst High Intensity Objects (%) [10]: 5%
Population Membrane Permeable-Phenotype (%) [10]: 7%
Population Mitochondria Different-Phenotype (%) [10]: 1%
Population Mitotic Cells (%) [10]: 85%
Population Normal (%) [10]: 94%
Population Pyknosed Nuclei (%) [10]: 23%
Population Tubulin-Different-Phenotype (%) [10]: 16%
Total Cell Count [10]: 312
Population Apoptotic (%) [11]: 21%
Population Fragmented Nuclei (%) [11]: 21%
Population Healthy Nuclei (%) [11]: 50%
Population Hoechst High Intensity Objects (%) [11]: 11%
Population Membrane Permeable-Phenotype (%) [11]: 7%
Population Mitochondria Different-Phenotype (%) [11]: 5%
Population Mitotic Cells (%) [11]: 78%
Population Normal (%) [11]: 88%
Population Pyknosed Nuclei (%) [11]: 28%
Population Tubulin-Different-Phenotype (%) [11]: 3%
Total Cell Count [11]: 187
Population Apoptotic (%) [12]: 14%
Population Fragmented Nuclei (%) [12]: 7%
Population Healthy Nuclei (%) [12]: 67%
Population Hoechst High Intensity Objects (%) [12]: 4%
Population Membrane Permeable-Phenotype (%) [12]: 5%
Population Mitochondria Different-Phenotype (%) [12]: 1%
Population Mitotic Cells (%) [12]: 85%
Population Normal (%) [12]: 95%
Population Pyknosed Nuclei (%) [12]: 25%
Population Tubulin-Different-Phenotype (%) [12]: 1%
Total Cell Count [12]: 280
